Broadly, the viability is a read-out of living cells in per cent, often relative to untreated cells.

The structures appear in SMILES notation.

The record followed here is article PMC11362645 (International Journal for Parasitology: Parasites and …, 2024).

One series relates to E. tenella sporozoites. Description: In vitro viability assay for E. tenella sporozoites. The format is cell-based, Eimeria tenella. Conditions: for Potency of anti-parasitical effect against Eimeria parasites (category by IC50): criteria of Isah et al., 2016: high, moderate, low/no potency. An outline of the steps:
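E. tenella OPU strain oocysts were sporulated in ~0.1% potassium dichromate at 28 °C and hypochlorite-treated. Sporocysts were excysted for 1–2 h at 41 °C in HBSS with 1% taurodeoxycholic acid and 0.25% trypsin. Sporozoites at 5×10^6/ml in phenol-red-free RPMI 1640 with antibiotics got test compound (screen 100 μM; IC50 range 1–100 μM) for 24 h at 37 °C, 5% CO2. Cell Count Reagent SF was then added for 3 h. Viability was expressed relative to DMSO = 100%.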

A short description of series [1]: In vitro MTT cytotoxicity assay on MDBK cells. The format is cell-based, bovine. Conditions: bovine, MDBK cells (NBL-1 strain). An outline of the steps:
(§1)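 MDBK cells (NBL-1) were kept in MEM with 10% FBS and penicillin/streptomycin at 37 °C, 5% CO2, and passaged with Accutase at ~70% confluence. Cells were seeded at 2×10^4/well and grown 24 h. Test compound was added at final 0.1, 1, 10, 50 or 100 μM, with a DMSO solvent control, for 24 h. MTT was added for 2 h, formazan dissolved in 99% isopropanol, and A562 read. Viability = compound/DMSO ×100. Maximum non-toxic concentration = highest concentration with no significant viability effect. Three repeats.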
On the technique in general: Tetrazolium assays rely on reduction of a dye to a coloured formazan, in cell work by metabolically active cells.

Series [2] deals with Madin-Darby bovine kidney (MDBK) cells. As to the kind of experiment: In vitro MTT cytotoxicity assay on MDBK cells. Conditions: MDBK cells; for Maximum non-toxic concentration: highest concentration with no significant effect on cell viability. The format is cell-based. Summed up: as §1

On to `C[C@H]1[C@H](C)CC[C@]2(C(=O)O)CC[C@]3(C)C(=CC[C@@H]4[C@@]5(C)CC[C@H](O)C(C)(C)[C@@H]5CC[C@]43C)[C@H]12` [Component D-3, Ursolic acid], for which the “Potency of anti-parasitical effect against Eimeria parasites (category by IC50)” value in the series on E. tenella sporozoites is “low/no potency”. In series [1], the viability at 24 h, 0.1 µM was 92.9%; the viability at 24 h, 1 µM was 86.4%; the viability at 24 h, 10 µM worked out at 105%; the viability at 24 h, 50 µM is -13.1%. In series [1], the viability at 24 h, 100 µM was -14.2%. In addition, the “Maximum non-toxic concentration” value in series [2] turned out to be 10 µM.

On to `CC1(C)CC[C@]2(C(=O)O)CC[C@]3(C)C(=CC[C@@H]4[C@@]5(C)CC[C@H](O)C(C)(C)[C@@H]5CC[C@]43C)[C@@H]2C1` [Component C-5, Oleanolic acid], for which the “Potency of anti-parasitical effect against Eimeria parasites (category by IC50)” value with E. tenella sporozoites was “high potency”. Besides, in series [1], the viability at 24 h, 0.1 µM was found to be 99.9%; the viability at 24 h, 1 µM was 99.2%; the viability at 24 h, 10 µM was 102%; the viability at 24 h, 50 µM came to 105%. For the same molecule, the viability at 24 h, 100 µM in series [1] came out at 16.2%. Moreover, the “Concentration that significantly reduced the viability of MDBK cells” value in series [2] (24 h, MTT) came out at 100 µM. Also, the “Maximum non-toxic concentration” value in series [2] was found to be 50 µM.

As for `CC1(C)CC[C@]2(C)CC[C@]3(C)C(=CC[C@@H]4[C@@]5(C)CC[C@H](O)C(C)(C)[C@@H]5CC[C@]43C)[C@@H]2C1` [Component C-1, β-Amyrin], in the series with E. tenella sporozoites (natural components at 100 μM, 24 h, DMSO-treated group = 100%), the Sporozoite viability entry was “no significant effect”. In addition, in series [1], the viability at 24 h, 0.1 µM came to 78.1%; the viability at 24 h, 1 µM amounted to 82.6%; the viability at 24 h, 10 µM amounted to 88.6%; the viability at 24 h, 50 µM turned out to be 87.7%. The viability at 24 h, 100 µM in series [1] stood at 82.4%. Moreover, in series [2], the “Maximum non-toxic concentration” value came to 100 µM.
